# Rows were chosen to be rich in hits. Some 3.5% of all compounds tested hit in one or more screens of this group.
# MrgX1 PAM: positive allosteric modulators of MrgX1, primary screen, HEK293 cells, Fluo-4 calcium flux; FDSS; active compounds read high; B-score at 10 µM; 0.63% of 310,000 active;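 active means plate-corrected calcium response at least 3 library SD above typical, normal starting fluorescence, not activating the receptor alone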;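 further: compound read alongside a low EC10 to EC30 dose of BAM8-22 agonist; peak minus trough fluorescence over baseline measured at the second addition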
# Target sequence (Q96LB2 whole entry, looked up): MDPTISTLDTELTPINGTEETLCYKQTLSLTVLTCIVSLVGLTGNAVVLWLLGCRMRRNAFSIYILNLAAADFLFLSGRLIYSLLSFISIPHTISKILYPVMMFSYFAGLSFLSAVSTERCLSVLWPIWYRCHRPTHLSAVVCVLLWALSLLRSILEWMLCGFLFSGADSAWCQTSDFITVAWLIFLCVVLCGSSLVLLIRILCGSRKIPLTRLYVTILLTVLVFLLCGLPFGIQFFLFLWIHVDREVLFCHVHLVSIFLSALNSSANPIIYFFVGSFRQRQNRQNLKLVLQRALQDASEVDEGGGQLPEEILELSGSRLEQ
# RGS4 block: RGS4 inhibitors, primary screen, cell-based, HEK293 M3R inducible RGS4, calcium flux; Fluo-4 calcium flux; active compounds read high; triggered by carbachol at its EC20; B-score at 10 µM; 0.45% of 310,000 active; AID 463165, 2010;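 active means B-score, a plate-corrected calcium signal, over three deviations above library mean, with baseline fluorescence within five deviations of library mean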;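 further: RGS4 expression induced by doxycycline in cells with stable M3 receptor; B-score is computed from the integrated fluorescence ratio over baseline after carbachol; higher B-score means a larger calcium signal and so more RGS4 inhibition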
# Target sequence (P49798 whole entry, looked up): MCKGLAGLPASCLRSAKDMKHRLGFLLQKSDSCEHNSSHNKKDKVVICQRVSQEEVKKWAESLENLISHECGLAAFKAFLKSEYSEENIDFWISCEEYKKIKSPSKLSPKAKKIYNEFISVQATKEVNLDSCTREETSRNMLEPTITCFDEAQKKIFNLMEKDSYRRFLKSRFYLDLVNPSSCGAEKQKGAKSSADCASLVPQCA
# RGS4 act: RGS4 potentiators or activators, primary screen, cell-based, HEK293 M3R inducible RGS4, calcium flux | carbachol calcium flux Fluo4; active compounds read low | B-score at 10 µM | 0.92% of 310,000 active | AID 463111, 2010;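 active means B-score of the integrated calcium signal more than 4 SD below the library mean, with starting fluorescence not abnormally high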;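 further: negative B-score means reduced calcium response which marks RGS4 activation or potentiation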
#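 Detection: kinetic calcium fluorescence imaging with Fluo4-AM dye, 2 µM / Material: HEK293 cells with stable M3R and inducible RGS4 / Schedule: recording 10 s baseline at 1 Hz, 100 s post-agonist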
# MrgX1 antagonist: antagonists of human MrgX1 receptor, primary screen, HEK293 cells, Fluo-4 calcium flux; Mas-related G-protein coupled receptor member X1 (Homo sapiens), Q96LB2; BAM8-22 antagonism; active compounds read low; B-score at 10 µM; 1.3% of 310,000 active;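 active means calcium-response B-score plate-corrected more than 3 library SD below zero, starting fluorescence within 5 deviations, no agonist response on first addition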;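 further: peak minus trough fluorescence over baseline after final BAM8-22 challenge near maximal dose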
# MrgX1 agonist: agonists of human MrgX1 receptor, primary screen, HEK293 cells, Fluo-4 calcium flux; Fluo-4 calcium fluorescence, agonist mode; active compounds read high; AID 588627, 2011; B-score at 10 µM; 0.44% of 310,000 active; Mas-related G-protein coupled receptor member X1 (Homo sapiens), Q96LB2;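 active means calcium response B-score plate-corrected fluorescence ratio at least 3 library SD, with starting fluorescence B-score inside 5 SD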
#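 Material: MrgX1-expressing HEK293 cells / Dosing: compound as first of three additions / Incubation: overnight seeding, then 1 h dark dye loading / Signal: Fluo-4 NW calcium fluorescence / Evaluation: B-scored fluorescence response ratio / Benchmarks: positive and negative control wells on each plate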
# MrgX1 PAM conf: MrgX1 positive allosteric modulators, duplicate retest, confirmation, HEK293 cells, Fluo-4 calcium flux | Fluo-4 calcium fluorescence, FDSS | 13% of 1,200 active | shares compounds with MrgX1 PAM | activation (ratio percentage), % at 10 µM;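 active means ratio at least 3 SD above the weak peptide control, stable starting fluorescence, no direct agonism earlier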;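 further: compound followed by low BAM8-22 agonist challenge near EC20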
# HEK293 Ca flux: nonspecific calcium signal in parental HEK293, confirmation, counter-screen for MrgX1 antagonist project, parental HEK293 cells, Fluo-4 calcium flux; shares compounds with MrgX1 antagonist; Fluo-4 calcium fluorescence, FDSS; fluorescence ratio F(max-min)/F0 at 10 µM; 2% of 4,000 active; AID 624111, 2012;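 active means duplicate-averaged calcium fluorescence ratio at least three times the standard deviation of buffer wells, a nonspecific response in parental cells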
# HEK293 Ca counter: calcium response in parental HEK293 cells, primary screen, counter-screen for MrgX1 allosteric activator project, cell-based, Fluo-4 calcium flux, duplicate. shares compounds with MrgX1 antagonist. Fluo-4 fluorescence ratio; active compounds read high. fluorescence ratio F(max-min)/F0 at 10 µM. 0.4% of 4,000 active;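 active means calcium fluorescence ratio, averaged over duplicates, at least 3 SD of the buffer-well ratio, meaning a nonspecific response in receptor-free cells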;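 further: untransfected parental HEK293 lacking MrgX1 used as counterscreen for MrgX1 allosteric activators; fluorescence change taken during the second addition on a kinetic imager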
# HEK293 Ca cntr2: calcium response in parental HEK293 cells, primary screen, counter-screen for MrgX1 agonist project, cell-based, Fluo-4 calcium flux, duplicate, agonist mode; shares compounds with MrgX1 antagonist; fluorescence ratio F(max-min)/F0 at 10 µM; 8.7% of 4,000 active; Fluo-4 calcium fluorescence (FDSS); active compounds read high;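 active means calcium fluorescence ratio at least three times the spread of buffer wells, meaning a non-specific response in parental cells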
# A number is an active result; i = inactive; nt = not tested or not shown.
SMILES,MrgX1 PAM,RGS4 block,RGS4 act,MrgX1 antagonist,MrgX1 agonist,MrgX1 PAM conf,HEK293 Ca flux,HEK293 Ca counter,HEK293 Ca cntr2
O=C(c1ccc(C23CC4CC(CC(C4)C2)C3)o1)N1CCOCC1,11,i,i,i,i,i,i,i,i
CS(=O)(=O)N(CC(=O)N1CCN(c2cccc(Cl)c2)CC1)c1cccc(F)c1,8.2,i,i,i,i,i,i,i,i
C=C(C)COc1ccc2c(C)c(CCC(=O)N3C[C@H]4C[C@@H](C3)c3cccc(=O)n3C4)c(=O)oc2c1,27.8,i,i,i,i,i,i,i,i
CC1CCCC(NS(=O)(=O)c2cc3c(cc2Cl)NC(=O)CO3)C1C (configuration not stated),21,i,i,i,i,i,i,i,i
O=C(COc1ccccc1)N1CCN=C1SCc1ccc(F)cc1,8.6,i,i,i,i,i,i,i,i
COc1ccccc1NC(=O)CSc1nc(N)c(C#N)cc1C#N,i,i,i,i,i,nt,nt,nt,nt
COc1cccc(CN2C(=O)CCC2(C)C(=O)NCCc2ccc(OC)c(OC)c2)c1 (configuration not stated),i,i,i,i,i,nt,nt,nt,nt
CN(c1ccccc1)c1cc(Br)nc(Br)c1,i,i,i,i,i,nt,nt,nt,nt
Cc1ccc(S(=O)(=O)N(CC(=O)N2CCCCCC2)c2ccccc2)cc1,i,i,i,i,i,nt,nt,nt,nt
CCNc1nc(Sc2ccc(C)cc2)cc(C(F)(F)F)n1,6.85,i,i,i,i,15.0%,i,i,i
Cc1ccc2nccc(C(=O)N3CCCC(Nc4ccc(C)c(C)c4)C3)c2c1 (configuration not stated),i,i,i,i,i,nt,nt,nt,nt
O=C(O)CC(NC(=O)OCc1ccccc1)c1ccccc1 (configuration not stated),i,i,i,i,i,nt,nt,nt,nt
COc1cc(/C=C(\C#N)C(=O)NC2CCCCC2C)ccc1OS(=O)(=O)c1ccc(C)cc1 (configuration not stated),i,i,i,i,i,nt,nt,nt,nt
CC1(C)c2ccccc2N(CC(N)=O)C12C=Cc1ccccc1O2 (configuration not stated),6.8,i,i,i,i,i,i,i,i
COC(=O)c1cccc(C(=O)N2CCC(CO)(Cc3ccccc3Cl)CC2)c1,9.9,i,i,i,i,i,i,i,i
O=C(O)C1CCCN(S(=O)(=O)c2ccc(Br)s2)C1 (configuration not stated),6.6,i,i,i,i,i,i,i,i
CN(C)c1nc2c(c(=O)[nH]c(=O)n2C)n1CCCc1ccccc1,i,i,i,i,i,nt,nt,nt,nt
Cc1ccc(-n2c(COc3ccccc3)n[nH]c2=S)cc1,8,i,i,i,i,i,i,i,i
CSc1nccc(Nc2ccccc2)c1C#N,16,i,i,i,i,8.6%,i,i,i
CC1(C(=O)N/N=C/c2c(F)c(F)c(F)c(F)c2F)CC1(Cl)Cl (configuration not stated),20,i,i,i,i,i,i,i,i
O=C(N1CCCCC1)N1CCN(C(c2ccccc2)c2ccccc2)CC1,6.94,i,i,i,i,i,i,i,i
CCC(NC(=O)Cc1c(C)c2cc3c(cc2oc1=O)OC(C)(C)CC3)C(=O)O (configuration not stated),i,i,i,i,i,nt,nt,nt,nt
COC(=O)c1[nH]c2ccc(C)cc2c1NC(=O)CN1CCN(c2ccccc2)CC1,i,i,i,i,i,nt,nt,nt,nt

# Source: PubChem BioAssay (Johns Hopkins Ion Channel Center)
